In ChEMBL document CHEMBL1781943, “Molluscicidal metabolites from an assemblage of Palmyra Atoll cyanobacteria” (J Nat Prod, 2011):
The source made the active and inactive calls. No cut-off for these calls is given here.

How the values were obtained:
Candida albicans = assay: Antifungal activity against Candida albicans; assay type: functional, organism-based
Biomphalaria glabrata = assay: Molluscicidal activity against Biomphalaria glabrata assessed as mortality after 24 hrs; assay type: functional
In short: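 Test organism: the snail Biomphalaria glabrata. Pure compound was made up as a 20 mg/mL stock in EtOH, and an aliquot of this stock was diluted with distilled water to give the snail exposure solution. Snails were scored for death, and LC50 values were reported.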

[1] = Cytotoxicity against mouse Neuro2a cells up to 100 uM; assay type: cell-based; conditions: n2a
Staphylococcus aureus = assay: Antibacterial activity against methicillin-resistant Staphylococcus aureus; assay type: functional, organism-based
NCI-H460 = assay: Cytotoxicity against human H460 cells up to 100 uM; assay type: cell-based

SMILES | Activity (Candida albicans) | LC50 (Biomphalaria glabrata) [µM] | Activity [1] | Activity (Staphylococcus aureus) | Activity (NCI-H460)
COC1=CC(=O)S[C@@H](CO)C1 [THIOPALMYRONE] | inactive | 8.3 | Non-toxic | inactive | Non-toxic
COC(/C=C/CO)=C/C(=O)N1C(=O)C=C[C@@H]1C [PALMYRROLINONE] | inactive | 6 | Non-toxic | inactive | Non-toxic
